Measurements published in the array DNA melting data of Ke et al. (doi:10.1101/2024.01.08.574731).

Experiments:
[1] = melting temperature; fluorescence melt of hairpins on a sequencing array, two-state fit, raised by 9.35 °C to match UV melts; conditions: sodium 0.088 M
Procedure, shortened: (§1)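 Folding enthalpy and melting temperature come from bootstrapped two-state fits to Cy3 fluorescence of library hairpins carrying annealed Cy3 and quencher oligos on a sequenced MiSeq flow cell. Imaging was done in 50 mM Na-HEPES pH 8.0, 25 mM NaCl, stepping by 2.5 °C up to 60 °C, and signals were normalised to pre-quench Cy3 and to control constructs. Results of four replicates were combined by inverse variance, and fitted temperatures were raised by 9.35 °C to match UV melts.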

[2] = folding enthalpy; higher = less favourable; fluorescence melt of hairpins on a sequencing array, two-state fit; conditions: sodium 0.088 M
Procedure, shortened: as §1

Sequence	Tm [1]	folding enthalpy [2]
GGGTAGACGAAAGTCCCC (((..(((....))))))	46.5 °C	-18.6 kcal/mol
GCCATCCCGAAAGGGGGC (((..(((....))))))	51.8 °C	-18.1 kcal/mol
GATCTCTAAAGAGATC ((((((....))))))	51.4 °C	-33.4 kcal/mol
GGTAGACGAAAGTCCACC (((.(((....))).)))	46.3 °C	-23.8 kcal/mol
GACGAAGGAAACTTCGCC (.(((((....))))).)	43.7 °C	-16.8 kcal/mol
TTGTAGAAATACAA (((((....)))))	24.9 °C	-6.32 kcal/mol
GTCTCTCGAAAGAGTGAC (((.(((....))).)))	49.7 °C	-32.6 kcal/mol
GCGTGTCGAAAGACCGC (((.(((....))))))	67 °C	-33 kcal/mol
GTAGTGCCGAAAGGCTAC (((..(((....))))))	36.2 °C	-9.39 kcal/mol
GCACAGGGAAACCTACGC ((..(((....)))..))	34.9 °C	-15.8 kcal/mol
GCCTGGCGAAAGCCGAGC ((..(((....)))..))	49.5 °C	-13.5 kcal/mol
GTATAGCGAAAGCTGTAC (((.(((....))).)))	51.1 °C	-31.5 kcal/mol
GCAACCCGAAAGGGCTGC (((.(((....))).)))	60.6 °C	-44.6 kcal/mol
GGCAATGGAAACGTTGCC (((((.(....).)))))	54.5 °C	-56.8 kcal/mol
GCAAGAGAAATCTTGC ((((((....))))))	52.8 °C	-38.3 kcal/mol
GCGTGCTCGAAAGAGCGC (((..(((....))))))	51.5 °C	-10.2 kcal/mol
GGTACGCCGAAAGGCACC (((..(((....))))))	32 °C	-8.21 kcal/mol
GTAAGACGAAAGTCCTAC (((.(((....))).)))	34.7 °C	-15.7 kcal/mol
CGCTCGGAAACGACCGCG ((((((....)))..)))	38.6 °C	-21.6 kcal/mol
TACGGGAAACCGTA (((((....)))))	48.5 °C	-15.8 kcal/mol
CGGCCGGAAACGGTGCCG ((((((....)))..)))	51.9 °C	-35.8 kcal/mol
TGAAAGAAATTTCA (((((....)))))	26.4 °C	-5.86 kcal/mol
GAAACAGCGAAAGCTTTC (((..(((....))))))	29.1 °C	-15.3 kcal/mol

Sequence	Tm [1]	folding enthalpy [2]
GATCCTGACAAGGATC ((((((....))))))	63 °C	-38 kcal/mol
GCAGGCGAAAGCCCTTGC ((((((....)))..)))	38.9 °C	-11.9 kcal/mol
GGACCTGGAAACAGATCC (((.(((....))).)))	40.2 °C	-28.7 kcal/mol
GATCCCGAAAGGGGGATC ((((((....)))..)))	51 °C	-20.1 kcal/mol
GCGAGGCGAAAGCGTTGC ((.(.((....)).).))	55.5 °C	-18.6 kcal/mol
GCTGCGCGAAAGCCCTGC ((.(.((....)).).))	38.5 °C	-17.3 kcal/mol
GATCTGGCCCAGATC ((((((...))))))	49.7 °C	-35.1 kcal/mol
GTCTAAGGAAACTCAGAC ((((.((....)).))))	26.6 °C	-11.5 kcal/mol
GATCCGGGAACGGATC ((((((....))))))	66.1 °C	-33.4 kcal/mol
GCGTCTCGAAAGAGCCGC (((.(((....))).)))	56.5 °C	-42.6 kcal/mol
GATCGGAGTGCCGATC ((((((....))))))	57 °C	-30.2 kcal/mol
GTCAGCGAAAGCTCTGAC ((((((....)))..)))	37.3 °C	-18.5 kcal/mol
CGAGCGGAAACGCATTCG ((((((....)))..)))	33.1 °C	-14.8 kcal/mol
GATCTTATCAAGATC ((((((...))))))	46 °C	-29.7 kcal/mol
GCCTTCGAAAGAATCGGC ((((((....)))..)))	34.8 °C	-23.4 kcal/mol
GACTTTCCGAAAGGAGTC (((..(((....))))))	29.6 °C	-13 kcal/mol
GTGACTCGAAAGAGCAC (((.(((....))))))	48.1 °C	-26.2 kcal/mol
GTGGGAGGAAACTCCTAC ((.((((....)))).))	46.8 °C	-25.1 kcal/mol
GGTTGTGGAAACACAGTC (..((((....))))..)	29.1 °C	-13.2 kcal/mol
GCTAGGCGAAAGCGTGGC ((.(.((....)).).))	49.8 °C	-19.5 kcal/mol
GTCCCTGGAAACAGAGAC (((.(((....))).)))	36.3 °C	-28.4 kcal/mol
CGGCGTCGGAAACGACCG (((..(((....))))))	47.4 °C	-13.8 kcal/mol
GAGAGCGGAAACGCTTTC ((.((((....)))).))	46.4 °C	-17.3 kcal/mol
